In ChEMBL document CHEMBL1177874, “Synthesis and in vitro anticancer screening of some novel 4-[2-amino-3-cyano-4-substituted-5,6,7,8-tetrahydroquinolin-1-(4H)-yl]benzenesulfonamides” (Eur J Med Chem, 2010):

What was measured:
[1] = Cytotoxicity against mouse EAC cells assessed as non-viable cells at 10 ug/ml after 2 hrs by trypan blue exclusion assay; format: functional, Ehrlich
In short: (§1)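 EAC cells drawn aseptically by needle aspiration of ascitic fluid from previously inoculated mice; suspension at 2.5 × 10^6 cells per ml. Test agents dissolved in DMSO (1 ml) at 100, 50, 25 and 10 µg, then diluted into the cell suspension. Incubation 2 h at 37 °C. Non-viable cell percentage counted by trypan blue exclusion. IC50 taken from the survival ratio versus concentration curve.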

[2] = Cytotoxicity against mouse EAC cells assessed as non-viable cells at 50 ug/ml after 2 hrs by trypan blue exclusion assay; format: functional, Ehrlich; in short: as §1
[3] = Cytotoxicity against mouse EAC cells after 2 hrs by trypan blue exclusion assay; format: functional, cell-based; conditions: Ehrlich; in short: as §1
[4] = Cytotoxicity against mouse EAC cells assessed as non-viable cells at 25 ug/ml after 2 hrs by trypan blue exclusion assay; format: functional, Ehrlich; in short: as §1
[5] = Cytotoxicity against mouse EAC cells assessed as non-viable cells at 100 ug/ml after 2 hrs by trypan blue exclusion assay; format: functional, Ehrlich; in short: as §1

| SMILES | Activity [1] [%] | Activity [2] [%] | IC50 [3] | Activity [4] [%] | Activity [5] [%] |
| --- | --- | --- | --- | --- | --- |
| N#CC1=C(N)N(c2ccc(S(N)(=O)=O)cc2)C2=C(CCCC2)C1c1cccs1 (stereo not given) | 0 | 10 | > 100 µg/mL | 5 | 20 |
| N#CC1=C(N)N(c2ccc(S(N)(=O)=O)cc2)C2=C(CCCC2)C1c1ccc(Cl)c(Cl)c1 (stereo not given) | 1 | 50 | 100 µg/mL | 40 | 50 |
| N#CC1=C(N)N(c2ccc(S(N)(=O)=O)cc2)C2=C(CCCC2)C1c1ccc(Cl)cc1Cl (stereo not given) | 0 | 50 | 105 µM | 50 | 70 |
| Cc1ccc(C2C(C#N)=C(N)N(c3ccc(S(N)(=O)=O)cc3)C3=C2CCCC3)o1 (stereo not given) | 0 | 10 | > 100 µg/mL | 10 | 30 |
| N#CC1=C(N)N(c2ccc(S(N)(=O)=O)cc2)C2=C(CCCC2)C1c1cccc([N+](=O)[O-])c1 (stereo not given) | 0 | 2 | > 100 µg/mL | 1 | 12 |
| COc1ccc(C2C(C#N)=C(N)N(c3ccc(S(N)(=O)=O)cc3)C3=C2CCCC3)cc1 (stereo not given) | 50 | 100 | 22.9 µM | 90 | 100 |
| COc1ccccc1C1C(C#N)=C(N)N(c2ccc(S(N)(=O)=O)cc2)C2=C1CCCC2 (stereo not given) | 30 | 50 | 115 µM | 40 | 100 |
| N#CC1=C(N)N(c2ccc(S(N)(=O)=O)cc2)C2=C(CCCC2)C1c1c(O)ccc2ccccc12 (stereo not given) | 10 | 20 | 100 µg/mL | 5 | 50 |
| N#CC1=C(N)N(c2ccc(S(N)(=O)=O)cc2)C2=C(CCCC2)C1c1ccccc1Cl (stereo not given) | 0 | 5 | > 100 µg/mL | 0 | 10 |
| N#CC1=C(N)N(c2ccc(S(N)(=O)=O)cc2)C2=C(CCCC2)C1c1ccccc1O (stereo not given) | 10 | 50 | 118 µM | 40 | 100 |
| N#CC1=C(N)N(c2ccc(S(N)(=O)=O)cc2)C2=C(CCCC2)C1c1ccc(O)cc1 (stereo not given) | 20 | 60 | 82.9 µM | 42 | 100 |
| COc1ccc2ccccc2c1C1C(C#N)=C(N)N(c2ccc(S(N)(=O)=O)cc2)C2=C1CCCC2 (stereo not given) | 5 | 10 | 100 µg/mL | 10 | 50 |
| COc1cc(OC)c(C2C(C#N)=C(N)N(c3ccc(S(N)(=O)=O)cc3)C3=C2CCCC3)cc1OC (stereo not given) | 0 | 50 | 101 µM | 0 | 100 |
| CCOc1cc(C2C(C#N)=C(N)N(c3ccc(S(N)(=O)=O)cc3)C3=C2CCCC3)ccc1OC (stereo not given) | 0 | 5 | > 100 µg/mL | 5 | 10 |
| N#CC1=C(N)N(c2ccc(S(N)(=O)=O)cc2)C2=C(CCCC2)C1/C=C/c1ccccc1 (stereo not given) | 50 | 90 | 23.1 µM | 70 | 70 |
| N#CC1=C(N)N(c2ccc(S(N)(=O)=O)cc2)C2=C(CCCC2)C1c1ccc([N+](=O)[O-])cc1 (stereo not given) | 0 | 10 | > 100 µg/mL | 5 | 20 |
| COc1cccc2c1C(=O)c1c(O)c3c(c(O)c1C2=O)C[C@@](O)(C(=O)CO)C[C@@H]3O[C@H]1C[C@H](N)[C@H](O)[C@H](C)O1 [DOXORUBICIN] | 17 | 70 | 69.9 µM | 25 | 100 |
| N#CC1=C(N)N(c2ccc(S(N)(=O)=O)cc2)C2=C(CCCC2)[C@@H]1c1ccc2c(c1)OCO2 | 100 | 100 | < 22.2 µM | 100 | 100 |
| N#CC1=C(N)N(c2ccc(S(N)(=O)=O)cc2)C2=C(CCCC2)C1c1ccccc1 (stereo not given) | 5 | 20 | > 100 µg/mL | 10 | 30 |
| Cc1ccc(C2C(C#N)=C(N)N(c3ccc(S(N)(=O)=O)cc3)C3=C2CCCC3)cc1 (stereo not given) | 20 | 80 | 85.7 µM | 30 | 90 |
| COc1ccc(C2C(C#N)=C(N)N(c3ccc(S(N)(=O)=O)cc3)C3=C2CCCC3)c2ccccc12 (stereo not given) | 0 | 10 | > 100 µg/mL | 5 | 20 |
| COc1cc(C2C(C#N)=C(N)N(c3ccc(S(N)(=O)=O)cc3)C3=C2CCCC3)ccc1O (stereo not given) | 0 | 30 | 100 µg/mL | 2 | 50 |
